According to ChEMBL document CHEMBL5335784, “Discovery of a novel 1,3,4-oxadiazol-2-one-based NLRP3 inhibitor as a pharmacological agent to mitigate cardiac and metabolic complications in an experimental model of diet-induced metaflammation” (Eur J Med Chem, 2023):
Activity calls are given as the source filed them. The rule behind the calls is not given here.

How the values were obtained:
[1] = n-Octanol/water distribution coefficient, log D of the compound at pH 7.4 measured after 4 hrs by shake flask method; format: physicochemical
Summary of the method: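 Shake-flask at room temperature between n-octanol and 50 mM phosphate buffer pH 7.4, ionic strength 0.15 M KCl. Phases were pre-saturated by 4 h shaking. Compound at about 0.1 mg/ml in buffer, shaken about 20 min with n-octanol, then centrifuged at 10000 rpm for 10 min.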

[2] = Stability of the compound in saline solution containing 2% DMSO and 5% Cremophor-EL measured at 4 degC for more than 7 days by RP-HPLC analysis; format: physicochemical; conditions: buffer, 168 h; time 7 day
Summary of the method: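 A 2 mg/mL solution in saline with 2% DMSO and 5% Cremophor-EL was kept at 4 °C or 25 °C for 7 days and analysed daily by RP-HPLC at 226/254 nm.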

Rattus norvegicus [3] = test: Antiinflammatory activity against high fat diet fed-induced metaflammation Wistar rat model assessed as reduction in HFD-induced anthropometric alterations by measuring reduction in perirenal fat deposition at 20 mg/kg/day, ip administered for 4 weeks; format: functional, organism-based
Summary of the method: (§1)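 Male Wistar rats on high-fat diet (60% kcal fat) or standard diet for 12 weeks; 20 mg/kg/day i.p. or vehicle (saline, 2% DMSO, 5% Cremophor-EL) over the last 28 days. Body weight recorded weekly. After sacrifice, abdominal, epididymal, retroperitoneal and perirenal fat, liver and heart excised and weighed. Cardiac somatic index = heart weight/body weight ×100. n=6–7 per group.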

Rattus norvegicus [4] = test: Antiinflammatory activity against high fat diet fed-induced metaflammation Wistar rat model assessed as reduction in HFD-induced anthropometric alterations by measuring reduction in epididymal fat deposition at 20 mg/kg/day, ip administered for 4 weeks; format: functional, organism-based; summary of the method: as §1
Rattus norvegicus [5] = test: Antiinflammatory activity against high fat diet fed-induced metaflammation Wistar rat model assessed as reduction in HFD-induced metabolic alterations by measuring reduction in plasma glucose level at 20 mg/kg/day, ip administered for 4 weeks by glucometer analysis; format: functional, organism-based
Summary of the method: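 Rats fed HFD or SD for 12 weeks, dosed 20 mg/kg/day i.p. in saline/2% DMSO/5% Cremophor-EL during the final 28 days. Serum obtained after sacrifice by centrifuging blood at 2000 x g, 10 min, 4 °C. Glucose read by glucometer; total, HDL and LDL cholesterol and triglycerides measured with commercial kits. n=6–7 per group.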

Rattus norvegicus [6] = test: Antiinflammatory activity against high fat diet fed-induced metaflammation Wistar rat model assessed as reduction in serum IL-1 beta level at 20 mg/kg/day, ip administered for 4 weeks by ELISA; format: functional, organism-based
Summary of the method: (§2)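 Male Wistar rats on HFD or SD for 12 weeks received 20 mg/kg/day i.p. (saline, 2% DMSO, 5% Cremophor-EL) or vehicle for the last 28 days. Circulating IL-1β, TNF-α, BNP and Gal-3 quantified by ELISA in blood collected after sacrifice. n=6–7 per group.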

Rattus norvegicus [7] = test: Cardioprotective activity against high fat diet fed-induced metaflammation Wistar rat model assessed as reduction in myocardial damage by measuring reduction in plasma BNP level at 20 mg/kg/day, ip administered for 4 weeks by ELISA; format: functional, organism-based; summary of the method: as §2
[8] = Effect on BNP level in standard diet fed Wistar rat plasma at 20 mg/kg/day, ip administered for 4 weeks; format: toxicity, organism-based; conditions: in vivo, 672 h; summary of the method: as §2
[9] = Effect on Gal-3 level in standard diet fed Wistar rat plasma at 20 mg/kg/day, ip administered for 4 weeks; format: toxicity, organism-based; conditions: in vivo, 672 h; summary of the method: as §2
Rattus norvegicus [10] = test: Cardioprotective activity against myocardial ischemia/reperfusion injury-induced contractile impairment and high fat diet fed obese Wistar rat model assessed as developed LVP recovery at 20 mg/kg/day, ip administered for 4 weeks followed by excised heart exposed to global ischemia for 30 mins and reperfusion for 120 mins and measured at the end of reperfusion (reference value: 32 +/-4 mmHg); format: functional
[11] = Effect on left ventricular end diastolic pressure in standard diet fed Wistar rat model at 20 mg/kg/day, ip administered for 4 weeks (reference value: 3+/-1 mm Hg); format: toxicity, organism-based; conditions: in vivo, 672 h
Rattus norvegicus [12] = test: Cardioprotective activity against ischemia/reperfusion-induced myocardial injury and standard diet fed Wistar rat model assessed as infarct size at 20 mg/kg/day, ip administered for 4 weeks followed by excised heart exposed to global ischemia for 30 mins and reperfusion for 120 mins and measured at the end of reperfusion by nitroblue tetrazolium staining based analysis (Rvb ~ 62+/-2%); format: functional; conditions: 672 h
Summary of the method: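 Hearts from HFD or SD rats (20 mg/kg/day i.p., last 28 days) Langendorff-perfused (KH buffer, 37 °C, 12 ml/min). After 40 min stabilization they underwent 30 min global ischemia and 120 min reperfusion. The LV was stained; unstained necrotic and stained viable tissue separated and weighed. Infarct size expressed as % of LV mass. n=6–7.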

Rattus norvegicus [13] = test: Cardioprotective activity against ischemia/reperfusion-induced myocardial injury and high diet fed obese Wistar rat model assessed as decrease in LDH activity in coronary effluents at 20 mg/kg/day, ip administered for 4 weeks followed by excised heart exposed to global ischemia for 30 mins and reperfusion for 120 mins and measured during first 20 mins of reperfusion by spectrophotometric analysis; format: functional, organism-based
Summary of the method: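 HFD or SD rats, dosed 20 mg/kg/day i.p. for the final 28 days, anaesthetised with ethyl carbamate (2 g/kg i.p.). Hearts Langendorff-perfused with Krebs–Henseleit buffer (pH 7.4, 37 °C, 12 ml/min); 40 min stabilization, 30 min global no-flow ischemia, 120 min reperfusion. Coronary effluent collected on ice before ischemia and at 10, 20, 30 min reperfusion; LDH activity by McQueen method. n=6–7.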

Rattus norvegicus [14] = test: (§3) Inhibition of ischemia/reperfusion-induced NLRP3 inflammasome activation in ischemia/reperfusion-induced myocardial injury and standard diet fed Wistar rat model assessed as decrease in NLRP3 protein expression at 20 mg/kg/day, ip administered for 4 weeks followed by excised heart exposed to global ischemia for 30 mins and reperfusion for 120 mins by immunoblot analysis; format: functional, organism-based
Summary of the method: (§4)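 Left ventricles from Langendorff hearts (30 min global ischemia/120 min reperfusion) of HFD or SD rats dosed 20 mg/kg/day i.p. for the final 28 days. Tissue homogenized in RIPA buffer with protease/phosphatase inhibitors. 50 μg protein run on 8% SDS-PAGE and immunoblotted for NLRP3 (1:500), normalized to β-actin by densitometry; n=4 per group.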

Rattus norvegicus [15] = test: as §3, with “high fat” for “standard”, “fed obese” for “fed”; format: functional, organism-based; summary of the method: as §4
Rattus norvegicus [16] = test: as §3, with “inflammation” for “NLRP3 inflammasome activation”, “cardiac TNF-alpha level” for “NLRP3 protein expression”, “ELISA” for “immunoblot analysis”; format: functional, organism-based
Summary of the method: (§5)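 Male Wistar rats on standard or 60% kcal fat diet for 12 weeks; last 28 days i.p. 20 mg/kg/day in saline with 2% DMSO and 5% Cremophor-EL, or vehicle. Hearts perfused by Langendorff with KH buffer at 12 ml/min, 37°C, then 40 min stabilization, 30 min global no-flow ischemia and 120 min reperfusion. Cytokines measured in LV tissue; n=6–7 per group.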

Rattus norvegicus [17] = test: (§6) Inhibition of ischemia/reperfusion-induced inflammation in ischemia/reperfusion-induced myocardial injury and high fat diet fed obese Wistar rat model assessed as decrease in cardiac IL-1 beta level at 20 mg/kg/day, ip administered for 4 weeks followed by excised heart exposed to global ischemia for 30 mins and reperfusion for 120 mins by ELISA; format: functional, organism-based; summary of the method: as §5
Rattus norvegicus [18] = test: as §6, with “oxidative stress” for “inflammation”, “standard” for “high fat”, “fed” for “fed obese”, “MDA” for “IL-1 beta”, “TBARS assay” for “ELISA”; format: functional, organism-based
Summary of the method: (§7)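 Same rat diet, dosing and Langendorff ischemia/reperfusion protocol. LV homogenized 10% w/v in 0.9% KCl pH 7.4. Homogenate heated at 100 °C for 15 min with TCA and TBA plus butylated hydroxytoluene, centrifuged, and read at […]. MDA expressed as nmol/g heart tissue, compared with sham hearts perfused for 190 min.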

Rattus norvegicus [19] = test: as §6, with “oxidative stress” for “inflammation”, “MDA” for “IL-1 beta”, “TBARS assay” for “ELISA”; format: functional, organism-based; summary of the method: as §7

In the case of CCOC(=O)Cn1nc(Cc2ccccc2Cl)oc1=O, the logD at 4 h [1] is reported as 2.03, the Stability [2] is reported as “Stable” and the Activity (Rattus norvegicus [3]) is reported as “Active”. The Activity (Rattus norvegicus [4]) was “Active”, the Activity (Rattus norvegicus [5]) was “Active” and the Activity (Rattus norvegicus [6]) was “Active”. The Activity (Rattus norvegicus [7]) was “Active”, the Activity [8] was “Non-Toxic” and the Activity [9] was “Non-Toxic”. The Activity (Rattus norvegicus [10]) was 65 mmHg, the Activity [11] was 3 mmHg and the infarct size in vivo at 20 mg/kg/day (Rattus norvegicus [12]) was about 53%. The Activity (Rattus norvegicus [13]) was “Active”, the inhibition (Rattus norvegicus [14]) was “Active” and the inhibition (Rattus norvegicus [15]) was “Active”. The inhibition (Rattus norvegicus [16]) was “Active”, the inhibition (Rattus norvegicus [17]) was “Active” and the inhibition (Rattus norvegicus [18]) was “Active”. For the same molecule, the inhibition (Rattus norvegicus [19]) was “Active”.
